This passage reports IC50 and inhibition results from ChEMBL document CHEMBL3108680, “Diversity-oriented synthesis of α-aminophosphonates: a new class of potential anticancer agents” (Eur J Med Chem, 2013).

Format in all cases: functional, cell-based
In assay [1] the test system is Jurkat. Kind of assay: Cytotoxicity against human Jurkat cells after 48 hrs by MTT assay. The gist of the method:
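Cells seeded at line-dependent densities, held 24 h compound-free, then exposed 48 h to six 2-fold dilutions (top […]). MTT (10 mg/ml PBS solution) added for 4 h at 37 °C; DMSO-solubilized formazan read at 570 nm. Three runs in triplicate.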
Background: Tetrazolium dyes change colour on reduction, which living cells bring about.

Assay [2] deals with MG-63. Nature of the assay: Cytotoxicity against human MG63 cells at 500 uM after 48 hrs by MTT assay.
Assay [3] deals with COLO 320DM. Nature of the assay: Cytotoxicity against human COLO320DM cells at 500 uM after 48 hrs by MTT assay.
The subject of assay [4] is NCI-H23. Kind of assay: Cytotoxicity against human NCI-H23 cells after 48 hrs by MTT assay. The note with it: for pIC50: NCI-H23, 48 h. The gist of the method:
(§1)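 Cells seeded at densities suited to their growth and incubated 24 h compound-free. They were then treated 48 h with six 2-fold serial dilutions, top […]. Viability was measured by MTT (added from a 10 mg/ml PBS solution; 4 h, 37 °C), followed by centrifugation, DMSO dissolution and A570. Run thrice in triplicate; mean ± SD, n = 3.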

Assay [5] relates to A549. Nature of the assay: Cytotoxicity against human A549 cells at 500 uM after 48 hrs by MTT assay.
In assay [6] the test system is Jurkat. Nature of the assay: Cytotoxicity against human Jurkat cells at 100 uM after 48 hrs by MTT assay.
The nature of assay [7]: (§2) Cytotoxicity against human MG63 cells after 48 hrs by MTT assay. The conditions noted are these: MG-63, 48 h. The method, boiled down: as §1
In assay [8] the test system is MG-63. Described as §2. The method, boiled down: as §1
Assay [9] is described as follows: (§3) Cytotoxicity against human COLO320DM cells after 48 hrs by MTT assay. The conditions noted are these: COLO 320DM. The method, boiled down: (§4)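 Jurkat and Colo 320DM grown in RPMI 1640 with 10% FBS and 1% ampicillin; A549 in 90% DMEM with 10% FBS. Cells seeded at line-dependent densities, held 24 h compound-free, then exposed 48 h to six 2-fold dilutions (top […]). MTT (10 mg/ml PBS solution) added for 4 h at 37 °C; DMSO-solubilized formazan read at 570 nm. Three runs in triplicate.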

In assay [10] the test system is COLO 320DM. The description is as §3. The method, boiled down:
as §4

Assay [11] relates to A549. Kind of assay: Cytotoxicity against human A549 cells after 48 hrs by MTT assay. The note with it: for pIC50: A549, 48 h. The method, boiled down:
as §4

The subject of assay [12] is NCI-H23. Nature of the assay: Cytotoxicity against human NCI-H23 cells at 500 uM after 48 hrs by MTT assay.
Assay [13] relates to MG-63. Kind of assay: Cytotoxicity against human MG63 cells at 250 uM after 48 hrs by MTT assay.
Assay [14] has as its system NCI-H23. Kind of assay: Cytotoxicity against human NCI-H23 cells at 250 uM after 48 hrs by MTT assay.
Assay [15] concerns Jurkat. Nature of the assay: Cytotoxicity against human Jurkat cells at 500 uM after 48 hrs by MTT assay.
The subject of assay [16] is Jurkat. Kind of assay: Cytotoxicity against human Jurkat cells at 200 uM after 48 hrs by MTT assay.
The test system of assay [17] is COLO 320DM. Kind of assay: Cytotoxicity against human COLO320DM cells at 200 uM after 48 hrs by MTT assay.
Assay [18] relates to A549. Kind of assay: Cytotoxicity against human A549 cells at 200 uM after 48 hrs by MTT assay.

pIC50: −log10 of the molar value. The source made the active and inactive calls. No cut-off for these calls is given here.

In the case of `O=P(Oc1ccccc1)(Oc1ccccc1)C(Nc1cccc(F)c1)c1ccc2c(c1)OCO2` (stereo unspecified), the negative logarithm of the IC50 (pIC50) in the assay with Jurkat [1] is 3.31; with NCI-H23 [4] it was 4.32. In addition, the inhibition result in the assay with Jurkat [1] and with NCI-H23 [4] was “Dose-dependent effect” each time. Moreover, the inhibition result with MG-63 [2], with COLO 320DM [3] and in the assay on A549 [5] was “inactive” each time.

With `CCOP(=O)(OCC)C(Nc1ccccc1)c1ccc(OC)c(OC)c1` (stereo unspecified), the inhibition entry in the assay on Jurkat [6] is “inactive”. Further, the pIC50 in assay [7] is 4.47; in assay [9], 4.44; in the assay on NCI-H23 [4], 4.40; in the assay with A549 [11], 4.13. Further, the inhibition result in the assay on MG-63 [8], in the assay on COLO 320DM [10], in the assay with NCI-H23 [4] and with A549 [11] was “Dose-dependent effect” each time.

Consider `CCCCOP(=O)(OCCCC)C(Nc1ccccc1C)c1ccc2c(c1)OCO2` (stereo unspecified), for which the negative-log IC50 (pIC50) in the assay with Jurkat [1] was < 3.30. Besides, the inhibition entry in the assay on Jurkat [1] is “Dose-dependent effect”. For the same compound, the inhibition result with MG-63 [2], in the assay with COLO 320DM [3], with NCI-H23 [12] and with A549 [5] was “inactive” each time.

For `CCCCOP(=O)(OCCCC)C(Nc1cccc(Cl)c1)c1ccc2c(c1)OCO2` (stereo unspecified), the negative-log IC50 (pIC50) is < 3.30 with Jurkat [1]; 3.97 in assay [7]; 4.03 in assay [9]; 4.11 in the assay with NCI-H23 [4]; 3.58 with A549 [11]. Besides, the inhibition entry in the assay on Jurkat [1], in the assay with MG-63 [8], with COLO 320DM [10], in the assay on NCI-H23 [4] and in the assay on A549 [11] was “Dose-dependent effect” in each case.

For `CO[C@@]12[C@H](COC(N)=O)C3=C(C(=O)C(C)=C(N)C3=O)N1C[C@@H]1N[C@@H]12` [MITOMYCIN], in the assay with NCI-H23 [4], the inhibition result was “Dose-dependent effect” and the pIC50 was 5.70.

Take `CCCCOP(=O)(OCCCC)C(Nc1ccc2c(c1)OCO2)c1ccc2c(c1)OCO2` (stereo unspecified): the pIC50 in the assay on Jurkat [1] is 4.10; in assay [9], 4.18; in the assay with A549 [11] it was 3.72. Besides, the inhibition result with Jurkat [1], in the assay on COLO 320DM [10] and in the assay on A549 [11] was “Dose-dependent effect” each time. The inhibition result in the assay on MG-63 [13] and with NCI-H23 [14] was “inactive” throughout.

In the case of `CCOP(=O)(OCC)C(Nc1c(C)cccc1C)c1ccc2c(c1)OCO2` (stereo unspecified), the pIC50 in the assay with Jurkat [1] was < 3.30; in assay [7], 3.94; in assay [9] it was 3.98; in the assay with NCI-H23 [4] it was 3.61; with A549 [11], < 3.30. Besides, the inhibition entry in the assay on Jurkat [1], in the assay on MG-63 [8], in the assay with COLO 320DM [10], in the assay on NCI-H23 [4] and in the assay on A549 [11] was “Dose-dependent effect” each time.

On to `CCCCOP(=O)(OCCCC)C(Nc1cccc(F)c1)c1ccc2c(c1)OCO2` (stereo unspecified), for which the pIC50 in the assay on Jurkat [1] is < 3.30; in assay [7], 3.91; in assay [9], 4.10; in the assay on NCI-H23 [4], 4.02; in the assay on A549 [11] it was 3.44. Moreover, the inhibition result with Jurkat [1], in the assay with MG-63 [8], in the assay with COLO 320DM [10], in the assay on NCI-H23 [4] and with A549 [11] was “Dose-dependent effect” throughout.

On to `CC/C(=C(\c1ccccc1)c1ccc(OCCN(C)C)cc1)c1ccccc1`, for which, in the assay on Jurkat [1], the inhibition result is “Dose-dependent effect”.

Take `CCOP(=O)(OCC)C(Nc1ccccc1)c1ccc(F)cc1` (stereo unspecified): the inhibition entry with Jurkat [15], in the assay on MG-63 [2], in the assay on NCI-H23 [12] and with A549 [5] was “inactive” throughout. This compound also gave a negative-log IC50 (pIC50) in [9] of 3.80. Also, the inhibition entry with COLO 320DM [10] was “Dose-dependent effect”.

On to `CCCCOP(=O)(OCCCC)C(N[C@H](C)c1ccccc1)c1ccc2c(c1)OCO2` (stereo partly specified), for which the pIC50 was 5.40 with Jurkat [1]; 4.87 in assay [7]; 4.80 in assay [9]; 4.54 in the assay with NCI-H23 [4]; 4.36 in the assay on A549 [11]. For the same compound, the inhibition entry with Jurkat [1], with MG-63 [8], with COLO 320DM [10], in the assay on NCI-H23 [4] and in the assay with A549 [11] was “Dose-dependent effect” in each case.

As for `CCOP(=O)(OCC)C(Nc1ccccc1)c1ccc(OC)cc1` (stereo unspecified), the inhibition result in the assay on Jurkat [16], in the assay with COLO 320DM [17] and with A549 [18] was “inactive” each time. The negative-log IC50 (pIC50) is 3.98 in assay [7] and 4.27 in the assay with NCI-H23 [4]. Also, the inhibition result in the assay with MG-63 [8] and in the assay with NCI-H23 [4] was “Dose-dependent effect” each time.

On to `CCOP(=O)(OCC)C(Nc1ccccc1)c1ccc2c(c1)OCO2` (stereo unspecified), for which the pIC50 with Jurkat [1] is < 3.30; in assay [7], 4.16; in assay [9], 4.04; in the assay on NCI-H23 [4] it was 4.18; with A549 [11], 3.87. Besides, the inhibition entry in the assay on Jurkat [1], with MG-63 [8], with COLO 320DM [10], in the assay on NCI-H23 [4] and with A549 [11] was “Dose-dependent effect” in each case.

As to `CCOP(=O)(OCC)C(Nc1ccccc1)c1ccc([N+](=O)[O-])cc1` (stereo unspecified), in the assay on Jurkat [6], the inhibition result is “inactive”. Moreover, the pIC50 is 4.50 in assay [7], 4.38 in assay [9], 4.43 in the assay with NCI-H23 [4] and 4.24 with A549 [11]. For the same compound, the inhibition entry in the assay on MG-63 [8], in the assay with COLO 320DM [10], in the assay on NCI-H23 [4] and in the assay with A549 [11] was “Dose-dependent effect” throughout.

On to `CCCCOP(=O)(OCCCC)C(N[C@@H](C)c1ccccc1)c1ccc2c(c1)OCO2` (stereo partly specified), for which the inhibition entry with Jurkat [15], in the assay with MG-63 [2], in the assay with COLO 320DM [3], with NCI-H23 [12] and in the assay with A549 [5] was “inactive” in each case.

Take `CCOP(=O)(OCC)C(Nc1ccccc1O)c1ccc2c(c1)OCO2` (stereo unspecified): the pIC50 in the assay on Jurkat [1] was < 3.30; in assay [7], 3.94; in [9], 4.10; in the assay on NCI-H23 [4], 3.72; in the assay with A549 [11], 3.56. For the same compound, the inhibition result in the assay on Jurkat [1], with MG-63 [8], in the assay with COLO 320DM [10], with NCI-H23 [4] and with A549 [11] was “Dose-dependent effect” throughout.

Take `CCOP(=O)(OCC)C(Nc1ccccc1)c1ccc(OC)c(O)c1` (stereo unspecified): the pIC50 with Jurkat [1] was 4.24; in assay [7], 4.43; in [9], 4.32; in the assay with NCI-H23 [4], 4.40; with A549 [11] it was 4.20. The inhibition entry in the assay on Jurkat [1], in the assay on MG-63 [8], in the assay with COLO 320DM [10], in the assay with NCI-H23 [4] and with A549 [11] was “Dose-dependent effect” in each case.

`O=c1[nH]cc(F)c(=O)[nH]1` [FLUOROURACIL]: in assay [9], the negative-log IC50 (pIC50) is 5.70. In addition, the inhibition entry in the assay on COLO 320DM [10] is “Dose-dependent effect”.

Turning to `COc1cccc2c1C(=O)c1c(O)c3c(c(O)c1C2=O)C[C@@](O)(C(=O)CO)C[C@@H]3O[C@H]1C[C@H](N)[C@H](O)[C@H](C)O1` [DOXORUBICIN], the results for the negative logarithm of the IC50 (pIC50) (in assay [7]; in the assay on A549 [11]) were 5.50 and 5.40, respectively. In addition, the inhibition result with MG-63 [8] and in the assay with A549 [11] was “Dose-dependent effect” in each case.

In general, pIC50 refers to the negative decadic logarithm of the IC50, by convention in mol/L.
